This is an account of results in ChEMBL document CHEMBL1126061, “Cyclic RGD peptide analogues as antiplatelet antithrombotics” (J Med Chem, 1992).

*1 amine or outer side, *2 acyl side, *3 side chain or, on linkers, in order; H or OH if unused. Where a SMILES comes first, the peptide text is derived from it. Bridges are numbered along the chain shown (N, C = ends). [ ]: non-standard residue; d: D form. Cys(O)(CH2CO) = O=C([C@H](C[S+]([O-])CC(=O)[*:3])N[*:1])[*:2]

What all share (format): protein-complex assay
In experiment [1] the target is T1, Integrin alpha-IIb/beta-3 (Homo sapiens, UniProt P05106+P08514). Nature of the experiment: Inhibition of Fibrinogen binding to Fibrinogen receptor. In outline: (§1)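 Solid-phase ELISA: human fibrinogen (10 µg/mL) coated, BSA-blocked; samples plus purified human platelet GPIIbIIIa (40 µg/mL) incubated 1 h at room temperature. Bound receptor detected with anti-GPIIbIIIa antibody AP3 (1 µg/mL, 1 h), then goat anti-mouse HRP (1 h); OPD/H2O2 at pH 5, stopped with H2SO4, absorbance 492-405 nm. IC50 from four-parameter fit; n ≥ 3.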
T1 sequence (P05106 27-788 limits assumed): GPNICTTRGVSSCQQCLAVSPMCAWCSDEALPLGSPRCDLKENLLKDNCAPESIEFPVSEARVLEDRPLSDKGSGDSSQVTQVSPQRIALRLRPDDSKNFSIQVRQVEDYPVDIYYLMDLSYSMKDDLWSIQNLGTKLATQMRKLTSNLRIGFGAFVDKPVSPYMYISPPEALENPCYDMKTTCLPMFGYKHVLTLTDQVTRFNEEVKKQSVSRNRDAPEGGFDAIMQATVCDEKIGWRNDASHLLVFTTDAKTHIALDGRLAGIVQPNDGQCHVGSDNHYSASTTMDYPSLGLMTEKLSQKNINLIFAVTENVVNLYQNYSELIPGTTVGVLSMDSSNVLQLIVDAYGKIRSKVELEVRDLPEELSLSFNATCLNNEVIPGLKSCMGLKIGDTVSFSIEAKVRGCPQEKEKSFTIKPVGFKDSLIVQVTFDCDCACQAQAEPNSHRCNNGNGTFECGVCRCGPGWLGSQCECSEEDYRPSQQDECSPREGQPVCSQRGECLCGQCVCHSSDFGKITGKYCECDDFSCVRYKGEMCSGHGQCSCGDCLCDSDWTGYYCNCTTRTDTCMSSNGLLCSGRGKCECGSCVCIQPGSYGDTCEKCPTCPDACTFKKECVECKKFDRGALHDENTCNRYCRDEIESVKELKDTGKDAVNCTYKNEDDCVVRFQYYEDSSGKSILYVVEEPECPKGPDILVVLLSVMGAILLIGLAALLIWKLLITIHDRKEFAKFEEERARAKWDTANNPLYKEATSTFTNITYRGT
T1 sequence (P08514 32-887 limits assumed): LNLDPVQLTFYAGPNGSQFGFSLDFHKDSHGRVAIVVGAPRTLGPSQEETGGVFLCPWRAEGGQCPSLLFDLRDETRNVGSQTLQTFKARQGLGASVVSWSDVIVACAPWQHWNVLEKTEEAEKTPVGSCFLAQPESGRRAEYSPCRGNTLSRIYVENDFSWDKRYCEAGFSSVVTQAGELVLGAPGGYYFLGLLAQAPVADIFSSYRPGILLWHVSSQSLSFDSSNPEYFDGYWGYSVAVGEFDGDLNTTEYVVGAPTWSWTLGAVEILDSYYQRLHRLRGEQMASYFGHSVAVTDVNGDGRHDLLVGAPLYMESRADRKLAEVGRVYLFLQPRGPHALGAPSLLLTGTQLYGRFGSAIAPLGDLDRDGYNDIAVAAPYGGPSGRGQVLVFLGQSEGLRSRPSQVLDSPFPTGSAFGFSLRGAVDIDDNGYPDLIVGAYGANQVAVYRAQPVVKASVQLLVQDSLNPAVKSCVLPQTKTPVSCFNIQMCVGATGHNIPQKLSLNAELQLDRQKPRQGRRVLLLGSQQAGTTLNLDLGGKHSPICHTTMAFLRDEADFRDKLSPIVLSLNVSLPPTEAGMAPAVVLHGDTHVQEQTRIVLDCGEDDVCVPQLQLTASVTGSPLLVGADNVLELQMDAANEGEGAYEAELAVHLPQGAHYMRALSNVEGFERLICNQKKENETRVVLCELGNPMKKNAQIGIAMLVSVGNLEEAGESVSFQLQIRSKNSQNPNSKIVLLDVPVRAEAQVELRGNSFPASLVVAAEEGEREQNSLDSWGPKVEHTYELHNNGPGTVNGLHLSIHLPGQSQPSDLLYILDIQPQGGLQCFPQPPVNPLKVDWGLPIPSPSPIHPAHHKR
T1 sequence (P08514 891-1039 limits assumed): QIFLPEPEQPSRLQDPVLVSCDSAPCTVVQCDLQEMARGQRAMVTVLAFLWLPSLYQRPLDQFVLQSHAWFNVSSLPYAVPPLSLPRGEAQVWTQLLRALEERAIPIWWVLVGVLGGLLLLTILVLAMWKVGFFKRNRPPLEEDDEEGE

Experiment [2] has as its target T1, Integrin alpha-IIb/beta-3. Nature of the experiment: The compound was tested for the inhibition of fibrinogen receptor. In outline:
as §1

Experiment [3] has as its target T1, Integrin alpha-IIb/beta-3. Nature of the experiment: Inhibition of Fibrinogen receptor. A digest of the protocol:
as §1

Usually IC50 stands for the concentration at which inhibition is half-maximal. Lower therefore signals higher potency. As for `N=C(N)NCCC[C@@H]1NC(=O)[C@H](CO)NC(=O)C[S+]([O-])C[C@@H](C(=O)O)NC(=O)[C@H](CC(=O)O)NC(=O)CNC1=O` (some centres undefined) (SRGD[Cys(O)(CH2CO)]-OH; lactam N-5), the IC50 in experiment [1] was 50 nM; in experiment [2], 8 nM.
Consider `N=C(N)NCCC[C@@H]1NC(=O)[C@H](CCCCN)NC(=O)C[S+]([O-])C[C@@H](C(=O)O)NC(=O)[C@H](CC(=O)O)NC(=O)CNC1=O` (some centres undefined) (KRGD[Cys(O)(CH2CO)]-OH; lactam N-5), for which the IC50 in experiment [1] is 14 nM; in experiment [2], 2.6 nM.
As for `N=C(N)NCCC[C@H](N)C(=O)NCC(=O)N[C@@H](CC(=O)O)C(=O)N[C@@H](Cc1ccccc1)C(=O)O` (H-RGDF-OH), the IC50 in experiment [3] worked out at 31 nM.
In the case of `N=C(N)NCCC[C@@H]1NC(=O)[C@@H](Cc2ccccc2)NC(=O)C[S+]([O-])C[C@@H](C(=O)O)NC(=O)[C@H](CC(=O)O)NC(=O)CNC1=O` (some centres undefined), the results for the IC50 in experiment [1] and in experiment [2] were 33 nM and 5.6 nM, respectively.
On to `CC(C)C[C@@H]1NC(=O)C[S+]([O-])C[C@@H](C(=O)O)NC(=O)[C@H](CC(=O)O)NC(=O)CNC(=O)[C@H](CCCN=C(N)N)NC1=O` (some centres undefined) (LRGD[Cys(O)(CH2CO)]-OH; lactam N-5), for which the IC50 in experiment [1] was 25 nM; in experiment [2], 3.9 nM.
Turning to `N=C(N)NCCC[C@@H]1NC(=O)[C@H](Cc2ccccc2)NC(=O)C[S+]([O-])C[C@@H](C(=O)O)NC(=O)[C@H](CC(=O)O)NC(=O)CNC1=O` (some centres undefined), the values for the IC50 in experiment [1] and in experiment [2] were 16 nM and 6.6 nM, respectively.
Compound `N=C(N)NCCC[C@@H]1NC(=O)CNC(=O)C(c2ccccc2C(F)(F)F)SC[C@@H](C(=O)O)NC(=O)[C@H](CC(=O)O)NC(=O)CNC1=O` (stereo in doubt; 20B) returned an IC50 in experiment [2] of 2.7 nM.
On the same count and under the same terms, the same measure for `N=C(N)NCCC[C@@H]1NC(=O)[C@@H](CC(N)=O)NC(=O)CSC[C@@H](C(=O)O)NC(=O)[C@H](CC(=O)O)NC(=O)CNC1=O` ({CH2CO}-[dN]RGDC-OH; thioether N-5): 35 nM; for `CCC1SC[C@@H](C(=O)O)NC(=O)[C@H](CC(=O)O)NC(=O)CNC(=O)[C@H](CCCN=C(N)N)NC(=O)CNC1=O` (stereo in doubt; 25A): 20 nM; for `N=C(N)NCCC[C@@H]1NC(=O)[C@H](Cc2c[nH]c3ccccc23)NC(=O)CSC[C@@H](C(=O)O)NC(=O)[C@H](CC(=O)O)NC(=O)CNC1=O`: 4 nM.
As to `CC(C)[C@@H]1NC(=O)C[S+]([O-])C[C@@H](C(=O)O)NC(=O)[C@H](CC(=O)O)NC(=O)CNC(=O)[C@H](CCCNC(=N)N)NC1=O` (some centres undefined) (VRGD[Cys(O)(CH2CO)]-OH; lactam N-5), the IC50 in experiment [1] is 4.5 nM; in experiment [2] it was 2.9 nM.
With `N=C(N)NCCC[C@@H]1NC(=O)CNC(=O)C(c2ccccc2)SC[C@@H](C(=O)O)NC(=O)[C@H](CC(=O)O)NC(=O)CNC1=O` (stereo in doubt; 18B), the IC50 in experiment [2] stood at 0.5 nM.
Still for that read-out and setting: the same measure for `C[C@@H]1NC(=O)C[S+]([O-])C[C@@H](C(=O)O)NC(=O)[C@H](CC(=O)O)NC(=O)CNC(=O)[C@H](CCCN=C(N)N)NC1=O` (stereo in doubt; 68A): 1.6 nM.
